Source: ChEMBL document CHEMBL4834419 (J Med Chem, 2021)
In brackets after ≈: the same amount, converted by molar mass. Activity calls are given as the source filed them. The calls are words filed in the database; no cut-off is given here.

Legend:
[1] = target: T1, Retinoic acid receptor RXR-alpha (Homo sapiens, UniProt P19793); assay: (§1) Agonist activity at human RXRalpha transfected in human HEK293T cells co-expressing pFR/pRL-Luc incubated for 14 to 16 hrs by hybrid reporter gene assay; format: cell-based
T1 sequence (P19793 whole entry): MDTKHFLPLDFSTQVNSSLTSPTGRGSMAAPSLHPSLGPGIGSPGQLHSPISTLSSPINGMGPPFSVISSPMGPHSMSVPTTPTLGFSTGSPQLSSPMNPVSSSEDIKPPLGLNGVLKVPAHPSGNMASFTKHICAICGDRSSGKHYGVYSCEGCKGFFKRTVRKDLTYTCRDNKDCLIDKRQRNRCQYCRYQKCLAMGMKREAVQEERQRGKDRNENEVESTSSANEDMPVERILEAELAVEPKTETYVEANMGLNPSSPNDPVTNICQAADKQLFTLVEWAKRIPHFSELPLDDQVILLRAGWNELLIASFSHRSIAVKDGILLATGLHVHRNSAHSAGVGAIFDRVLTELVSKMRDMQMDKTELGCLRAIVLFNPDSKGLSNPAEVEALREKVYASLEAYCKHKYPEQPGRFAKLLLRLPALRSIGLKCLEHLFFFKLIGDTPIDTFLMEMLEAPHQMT

[2] = target: T2, Retinoic acid receptor RXR-beta (Homo sapiens, UniProt P28702); assay: (§2) Agonist activity at human RXRbeta transfected in human HEK293T cells co-expressing pFR/pRL-Luc incubated for 14 to 16 hrs by hybrid reporter gene assay; format: cell-based
T2 sequence (P28702 whole entry): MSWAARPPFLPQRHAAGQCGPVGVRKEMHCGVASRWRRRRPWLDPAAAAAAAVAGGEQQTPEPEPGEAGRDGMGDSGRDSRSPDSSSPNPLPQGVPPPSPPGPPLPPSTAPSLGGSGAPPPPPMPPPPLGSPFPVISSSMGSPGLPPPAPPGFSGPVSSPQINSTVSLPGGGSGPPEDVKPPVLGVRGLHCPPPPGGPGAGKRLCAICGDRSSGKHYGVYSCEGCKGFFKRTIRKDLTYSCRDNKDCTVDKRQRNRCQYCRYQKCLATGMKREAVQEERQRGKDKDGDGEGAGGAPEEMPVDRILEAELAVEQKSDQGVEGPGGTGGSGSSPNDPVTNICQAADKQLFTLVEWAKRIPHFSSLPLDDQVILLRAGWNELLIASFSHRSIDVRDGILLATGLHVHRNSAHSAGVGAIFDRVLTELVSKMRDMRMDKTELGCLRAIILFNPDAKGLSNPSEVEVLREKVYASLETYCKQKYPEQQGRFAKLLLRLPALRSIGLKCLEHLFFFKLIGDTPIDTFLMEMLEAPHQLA

[3] = target: T3, Retinoic acid receptor RXR-gamma (Homo sapiens, UniProt P48443); assay: Agonist activity at human RXRgamma transfected in human HEK293T cells co-expressing pFR/pRL-Luc incubated for 14 to 16 hrs by hybrid reporter gene assay; format: cell-based
T3 sequence (P48443 whole entry): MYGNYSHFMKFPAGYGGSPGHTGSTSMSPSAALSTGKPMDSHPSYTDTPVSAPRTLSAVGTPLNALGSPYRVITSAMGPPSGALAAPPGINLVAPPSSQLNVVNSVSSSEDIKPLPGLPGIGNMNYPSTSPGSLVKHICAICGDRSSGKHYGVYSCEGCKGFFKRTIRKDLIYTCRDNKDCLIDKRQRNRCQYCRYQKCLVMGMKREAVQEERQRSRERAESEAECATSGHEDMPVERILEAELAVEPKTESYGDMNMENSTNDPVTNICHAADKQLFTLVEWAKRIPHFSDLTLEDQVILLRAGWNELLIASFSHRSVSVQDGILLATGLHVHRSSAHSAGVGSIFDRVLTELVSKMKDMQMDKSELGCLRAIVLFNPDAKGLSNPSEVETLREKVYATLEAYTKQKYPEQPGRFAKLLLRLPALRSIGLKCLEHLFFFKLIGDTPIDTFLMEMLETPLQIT

[4] = Metabolic stability in Sprague-Dawley rat liver microsomes assessed as compound degradation at 10 uM incubated for 60 min by HPLC analysis; format: ADME; conditions: 1 h
Method in brief: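 Compound at 10 μM final in 0.1 M phosphate, pH 7.4, was preincubated 5 min at 37 °C with an NADPH-regenerating system. Sprague-Dawley rat liver microsomes were then added. Reactions were stopped with ice-cold methanol at 0, 15, 30 and 60 min and remaining compound quantified by HPLC against an external calibration. Controls: no NADPH, heat-inactivated microsomes. Three independent experiments.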

[5] = target: T4, Retinoic acid receptor RXR-alpha (Homo sapiens) (UniProt P19793); assay: Agonist activity at human RXRalpha transfected in human HEK293T cells co-expressing pFR/pRL-Luc at 30 uM incubated for 14 to 16 hrs by hybrid reporter gene assay; format: cell-based; conditions: time 14-16 hrs
T4 sequence (whole entry): T1 sequence (P19793 whole entry)
Method in brief: (§3)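 Gal4 hybrid reporter assay in HEK293T cells, seeded 24 h before transfection (Lipofectamine LTX, Opti-MEM) with pFR-Luc, pRL-SV40 and pFA-CMV plasmid carrying the hinge region and LBD of the human receptor. After 5 h, compound added in 0.1% DMSO, with 0.1% DMSO alone as untreated control. Dual-Glo luciferase read after 14−16 h; firefly/renilla normalized; duplicates, ≥2 independent experiments.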

[6] = target: T5, Retinoic acid receptor RXR-beta (Homo sapiens) (UniProt P28702); assay: Agonist activity at human RXRbeta transfected in human HEK293T cells co-expressing pFR/pRL-Luc at 30 uM incubated for 14 to 16 hrs by hybrid reporter gene assay; format: cell-based; conditions: time 14-16 hrs; method in brief: as §3
T5 sequence (whole entry): T2 sequence (P28702 whole entry)

[7] = target: T6, Retinoic acid receptor RXR-gamma (Homo sapiens) (UniProt P48443); assay: Agonist activity at human RXRgamma transfected in human HEK293T cells co-expressing pFR/pRL-Luc at 30 uM incubated for 14 to 16 hrs by hybrid reporter gene assay; format: cell-based; conditions: time 14-16 hrs; method in brief: as §3
T6 sequence (whole entry): T3 sequence (P48443 whole entry)

[8] = target: T6, Retinoic acid receptor RXR-gamma (Homo sapiens); assay: Agonist activity at human RXRgamma transfected in human HEK293T cells co-expressing pFR/pRL-Luc at 50 uM incubated for 14 to 16 hrs by hybrid reporter gene assay; format: cell-based; conditions: time 14-16 hrs; method in brief: as §3
[9] = target: T4, Retinoic acid receptor RXR-alpha (Homo sapiens); assay: as §1; format: cell-based; conditions: time 14-16 hrs
[10] = target: T5, Retinoic acid receptor RXR-beta (Homo sapiens); assay: as §2; format: cell-based; conditions: time 14-16 hrs
[11] = Aqueous solubility of compound in pH 8 phosphate buffer incubated for 1 hr by HPLC analysis; format: physicochemical
Method in brief: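 Solubility was measured with 3 mg compound in 2 mL 0.1 M phosphate buffer, pH 8, shaken 1 h at 37 °C. The mixture was pressed through a Uniprep filter and the dissolved compound in the filtrate quantified by HPLC against an external calibration; three independent experiments.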

[12] = target: T7, Nuclear receptor subfamily 1 group I member 3 (Homo sapiens, UniProt Q14994); assay: Agonist activity against human CAR in human HEK293T cells co-expressing pFR/pRL-Luc assessed as receptor activation at 10 uM incubated for 14 to 16 hrs by hybrid reporter gene assay relative to bexarotene; format: cell-based; conditions: time 14-16 hrs; method in brief: as §3
T7 sequence (Q14994 whole entry): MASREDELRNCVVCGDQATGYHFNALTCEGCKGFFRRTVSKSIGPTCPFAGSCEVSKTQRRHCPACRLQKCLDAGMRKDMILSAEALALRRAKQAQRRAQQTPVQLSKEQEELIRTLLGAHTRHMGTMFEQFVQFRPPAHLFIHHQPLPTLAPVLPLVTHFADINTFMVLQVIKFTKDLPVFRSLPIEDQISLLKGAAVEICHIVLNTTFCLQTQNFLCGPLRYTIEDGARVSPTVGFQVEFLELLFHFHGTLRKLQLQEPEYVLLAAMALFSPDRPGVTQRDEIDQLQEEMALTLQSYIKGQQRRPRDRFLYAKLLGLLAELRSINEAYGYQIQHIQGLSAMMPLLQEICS

[13] = Half life in mouse at 10 mg/kg, po; format: ADME, organism-based; conditions: in vivo
Method in brief: (§4)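 Mice, n = 3, received a single oral dose of 10 mg/kg in water with 1% hydroxypropyl methylcellulose/Tween 80 (99:1). Tail-vein blood was drawn at 30 and 60 min and tissue collected at 3 h. Compound was quantified by LC−MS and PK derived by noncompartmental analysis.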

[14] = Cmax in mouse at 10 mg/kg, po; format: ADME, organism-based; design: route oral, dose 10 mg/kg; conditions: in vivo; method in brief: as §4
[15] = system: HepG2; assay: Cytotoxicity against human HepG2 cells assessed as reduction in cell viability up to 100 uM incubated for 48 hrs by WST-1 assay; format: cell-based; conditions: hepg2, 48 h
Method in brief: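 HepG2 cells were seeded at 3 × 10⁴/well and grown 24 h. Medium was then switched to DMEM with 1% FCS containing compound in 0.1% DMSO; 0.1% DMSO alone was the negative control. After 48 h, WST-1 was added and absorbance read at 450/620 nm after 45 min. Four experiments in duplicate.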

[16] = system: HepG2; assay: Cytotoxicity against human HepG2 cells assessed as reduction in cell viability incubated for 48 hrs by WST-1 assay; conditions: HepG2, 48 h
[17] = Half life in po dosed rat; format: ADME, organism-based; conditions: in vivo
[18] = Cmax in po dosed rat; format: ADME, organism-based; design: route oral; conditions: in vivo
[19] = Plasma concentration in mouse at 10 mg/kg, po measure after 3 hrs; format: ADME, organism-based; method in brief: as §4

Row | Structure (SMILES) | EC50 [1] | EC50 [2] | EC50 [3] | also measured
1 | O=C(O)CCc1nc(-c2ccccc2)c(-c2cc(Cl)cc(Cl)c2)o1 | 60 nM | 50 nM | 200 nM | Stabilty [4]: Stable
2 | O=C(O)CCc1ncc(-c2ccccc2)o1 | – | – | – | Activity [5]: inactive; Activity [6]: inactive; Activity [7]: inactive
3 | O=C(O)CCc1nc(-c2ccccc2)c(-c2ccccc2Cl)o1 | 17000 nM | 19100 nM | – | Activity [8]: inactive
4 | CN(C)c1cccc(-c2oc(CCC(=O)O)nc2-c2ccccc2)c1 | – | – | – | Activity [9]: inactive; Activity [10]: inactive; Activity [5]: inactive; Activity [6]: inactive; Activity [7]: inactive
5 | O=C(O)CCc1nc(-c2ccccc2)c(-c2cc(C(F)(F)F)cc(C(F)(F)F)c2)o1 | 50 nM | – | 50 nM | solubility at 1 h ([11]; phosphate buffer, pH 8): 146 µg/mL (≈ 340 µM); Stabilty [4]: Stable; Activity [12]: 4%; half-life [13]: > 3 h; Cmax [14]: 33000 ng/mL; Activity [15]: Non-Toxic
6 | O=C(O)CCc1nc(-c2ccccc2)co1 | – | – | – | Activity [5]: inactive; Activity [6]: inactive; Activity [7]: inactive
7 | O=C(O)CCCCc1nc(-c2ccccc2)c(-c2ccccc2)o1 | 8400 nM | 12400 nM | – | Activity [8]: inactive
8 | C=C(c1ccc(C(=O)O)cc1)c1cc2c(cc1C)C(C)(C)CCC2(C)C [BEXAROTENE] | – | – | – | IC50 [16]: 20000 nM; solubility ([11]; buffer, pH 8, 1 h): 0.3 µg/mL (≈ 0.861 µM); half-life [17]: 1.2 h; Cmax [18]: 600 ng/mL
9 | Cc1cccc(-c2oc(CCC(=O)O)nc2-c2ccccc2)c1 | 500 nM | 900 nM | 3500 nM | –
10 | O=C(O)CCc1nc(-c2ccccc2)c(-c2ccc(Cl)c(Cl)c2)o1 | 510 nM | 870 nM | 1500 nM | –
11 | Cc1ccc(-c2oc(CCC(=O)O)nc2-c2ccccc2)cc1 | 1000 nM | 1600 nM | > 10000 nM | –
12 | O=C(O)CCc1cc(-c2cc(Cl)cc(Cl)c2)n(-c2cccc(Cl)c2)n1 | 3100 nM | 2000 nM | 3500 nM | –
13 | O=C(O)CCc1cc(-c2cc(Cl)cc(Cl)c2)n(-c2ccc(F)cc2)n1 | 430 nM | 470 nM | 1640 nM | –
14 | O=C(O)CCCc1nc(-c2ccccc2)c(-c2cc(Cl)cc(Cl)c2)o1 | 480 nM | 500 nM | 1300 nM | –
15 | NC(=O)CCc1nc(-c2ccccc2)c(-c2ccccc2)o1 | – | – | – | Activity [5]: inactive; Activity [6]: inactive; Activity [7]: inactive
16 | O=C(O)Cc1nc(-c2ccccc2)c(-c2ccccc2)o1 | – | – | – | Activity [5]: inactive; Activity [6]: inactive; Activity [7]: inactive
17 | O=C(O)CCc1nc(-c2cccc(Cl)c2)c(-c2ccccc2)o1 | 1900 nM | 2900 nM | 6700 nM | –
18 | COc1ccc(-n2nc(CCC(=O)O)cc2-c2cc(Cl)cc(Cl)c2)cc1 | 1600 nM | 1400 nM | 4000 nM | –
19 | O=C(O)CCc1cc(-c2cc(Cl)cc(Cl)c2)n(-c2ccc(Cl)cc2)n1 | 300 nM | – | 1500 nM | Stabilty [4]: Stable; Activity [12]: 15%; Activity [15]: Non-Toxic; concentration at 3 h [19]: 35000 ng/mL
20 | COc1cccc(-c2oc(CCC(=O)O)nc2-c2ccccc2)c1 | 1400 nM | 1800 nM | > 10000 nM | –
21 | O=C(O)CCc1nc(-c2ccccc2Cl)c(-c2ccccc2)o1 | 36000 nM | 48000 nM | – | Activity [8]: inactive
